pIC50: −log10 of the molar value. ≈ marks a conversion by molar mass, not a printed value. Calls of active or inactive are those of the source. The calls are words filed in the database; no cut-off is given here.
Assays:
Enterococcus faecalis [1] = experiment: Antimicrobial activity against Enterococcus faecalis ATCC 29212 by CLIS method
Staphylococcus aureus [2] = experiment: Antimicrobial activity against methicillin-resistant Staphylococcus aureus L32 clinical isolate by CLIS method; type: functional
Outline: (§1)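 MIC and MBC determined against biofilm-forming strains: MSSA ATCC 35556, E. faecalis ATCC 29212, and two clinical biofilm-forming MRSA isolates (L32, L44) obtained from patient blood samples.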

HCT-116 = experiment: Cytotoxicity against human HCT116 cells; type: functional, cell-based
Staphylococcus aureus [3] = experiment: Antimicrobial activity against methicillin-resistant Staphylococcus aureus L44 clinical isolate by CLIS method; type: functional
Outline: as §1

Staphylococcus aureus [4] = experiment: Antimicrobial activity against methicillin-susceptible Staphylococcus aureus ATCC 35556 by CLIS method
Enterococcus faecalis [5] = experiment: Antimicrobial activity against Enterococcus faecalis ATCC 29212 assessed as reduction in bacterial load at 4 fold MIC over 24 hrs by time-kill assay
Staphylococcus aureus [6] = experiment: Inhibition of methicillin-resistant Staphylococcus aureus L32 clinical isolate biofilm formation assessed as concentration required to eradicate growth after 24 hrs; type: functional, isolateL32
Outline: (§2)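 Modified Calgary pin-lid biofilm device, testing sessile bacteria seeded from an established biofilm. MBIC is the concentration giving no visible growth after 24 h incubation of preformed biofilm with antibiotic. MBEC is the minimal concentration that eradicates CFU/mL growth from the biofilm.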

Enterococcus faecalis [7] = experiment: Inhibition of Enterococcus faecalis ATCC 29212 biofilm formation at MIC
Enterococcus faecalis [8] = experiment: Inhibition of Enterococcus faecalis ATCC 29212 biofilm formation assessed as visible growth after 24 hrs
Staphylococcus aureus [9] = experiment: Inhibition of methicillin-susceptible Staphylococcus aureus ATCC 35556 biofilm formation assessed as visible growth after 24 hrs
Staphylococcus aureus [10] = experiment: Inhibition of methicillin-resistant Staphylococcus aureus L44 clinical isolate biofilm formation assessed as concentration required to eradicate growth after 24 hrs; type: functional
Outline: as §2

Staphylococcus aureus [11] = experiment: Antimicrobial activity against methicillin-resistant Staphylococcus aureus L44 clinical isolate assessed as reduction in bacterial load at 4 fold MIC over 24 hrs by time-kill assay; type: functional
Outline: (§3)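 Time-kill assay at 2× and 4× MIC over 24 h. Starting inoculum 5 × 10⁵ CFU/mL. Read-out is the mean change in bacterial density (log₁₀ CFU/mL) from the starting inoculum at 24 h, compared with a growth control.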

Staphylococcus aureus [12] = experiment: Antimicrobial activity against methicillin-susceptible Staphylococcus aureus ATCC 35556 assessed as reduction in bacterial load at 2 X MIC over 24 hrs by time-kill assay
Staphylococcus aureus [13] = experiment: Antimicrobial activity against methicillin-resistant Staphylococcus aureus L32 clinical isolate assessed as reduction in bacterial load at 2 X MIC over 24 hrs by time-kill assay; type: functional
Outline: as §3

Staphylococcus aureus [14] = experiment: Inhibition of methicillin-susceptible Staphylococcus aureus ATCC 35556 biofilm formation assessed as concentration required to eradicate growth after 24 hrs
Staphylococcus aureus [15] = experiment: Antimicrobial activity against methicillin-resistant Staphylococcus aureus L32 clinical isolate assessed as reduction in bacterial load at 4 fold MIC over 24 hrs by time-kill assay; type: functional
Outline: as §3

Staphylococcus aureus [16] = experiment: Antimicrobial activity against methicillin-susceptible Staphylococcus aureus ATCC 35556 assessed as reduction in bacterial load at 4 fold MIC over 24 hrs by time-kill assay
Enterococcus faecalis [17] = experiment: Inhibition of Enterococcus faecalis ATCC 29212 biofilm formation assessed as concentration required to eradicate growth after 24 hrs
Staphylococcus aureus [18] = experiment: Inhibition of methicillin-resistant Staphylococcus aureus L44 clinical isolate biofilm formation assessed as visible growth after 24 hrs; type: functional
Outline: as §2

Staphylococcus aureus [19] = experiment: Inhibition of methicillin-resistant Staphylococcus aureus L32 clinical isolate biofilm formation assessed as visible growth after 24 hrs; type: functional
Outline: as §2

Staphylococcus aureus [20] = experiment: Inhibition of Staphylococcus aureus ATCC 35556 biofilm formation at MIC
Staphylococcus aureus [21] = experiment: Antimicrobial activity against methicillin-resistant Staphylococcus aureus L44 clinical isolate assessed as reduction in bacterial load at 2 X MIC over 24 hrs by time-kill assay; type: functional
Outline: as §3

Enterococcus faecalis [22] = experiment: Antimicrobial activity against Enterococcus faecalis ATCC 29212 assessed as reduction in bacterial load at 2 X MIC over 24 hrs by time-kill assay
Staphylococcus aureus [23] = experiment: Inhibition of methicillin-susceptible Staphylococcus aureus ATCC […] biofilm formation assessed as concentration required to eradicate growth after 24 hrs; type: functional
Outline: as §2

Row | Structure (SMILES) | MBC (Enterococcus faecalis [1]) | MIC (Enterococcus faecalis [1]) | MBC (Staphylococcus aureus [2]) | MIC (Staphylococcus aureus [2]) | pIC50 (HCT-116) | MBC (Staphylococcus aureus [3]) | MIC (Staphylococcus aureus [3]) | MBC (Staphylococcus aureus [4]) | MIC (Staphylococcus aureus [4]) | log10CFU/ml (Enterococcus faecalis [5]) | Activity (Enterococcus faecalis [7]) | MBIC (Staphylococcus aureus [9]) | log10CFU/ml (Staphylococcus aureus [11]) | log10CFU/ml (Staphylococcus aureus [12]) | log10CFU/ml (Staphylococcus aureus [13]) | log10CFU/ml (Staphylococcus aureus [15]) | log10CFU/ml (Staphylococcus aureus [16]) | Activity (Staphylococcus aureus [20]) | log10CFU/ml (Staphylococcus aureus [21]) | log10CFU/ml (Enterococcus faecalis [22]) | other results
1 | CS[C@H]1SC[C@H](N(C)C(=O)[C@H](C)NC(=O)[C@@H](CO)NC(=O)c2cnc3ccccc3n2)C(=O)N(C)[C@@H](C(C)C)C(=O)OC[C@@H](NC(=O)c2cnc3ccccc3n2)C(=O)N[C@@H](C)C(=O)N(C)[C@@H]1C(=O)N(C)[C@H](C(=O)O)C(C)C [DEPSIECHINOSERINE] | > 14 µM | 14 µM (≈ 15.7 µg/mL) | > 14 µM | > 14 µM | 5.34 | > 14 µM | > 14 µM | > 14 µM | > 14 µM |  |  |  |  |  |  |  |  |  |  |  | 
2 | CS[C@H]1SC[C@H]2C(=O)N(C)[C@@H](C(C)C)C(=O)OC[C@@H](NC(=O)c3cnc4ccccc4n3)C(=O)N[C@@H](C)C(=O)N(C)[C@@H]1C(=O)N(C)[C@@H](C(C)C)C(=O)OC[C@@H](NC(=O)c1cnc3ccccc3n1)C(=O)N[C@@H](C)C(=O)N2C [ECHINOMYCIN] | 0.11 µM (≈ 0.121 µg/mL) | 0.01 µM (≈ 0.011 µg/mL) | 0.91 µM (≈ 1 µg/mL) | 0.03 µM (≈ 0.033 µg/mL) | > 8.52 | 0.45 µM (≈ 0.496 µg/mL) | 0.03 µM (≈ 0.033 µg/mL) | 0.45 µM (≈ 0.496 µg/mL) | 0.01 µM (≈ 0.011 µg/mL) | -1.42 | Active | 0.03 µM | -1.23 | -1.54 | 0.61 | -2.39 | -1.79 | Active | 0.423 | 0.04 | MBIC (Staphylococcus aureus [6]): >4 µM; MBIC (Enterococcus faecalis [8]): 0.22 µM; MBIC (Staphylococcus aureus [10]): >4 µM; MBEC (Staphylococcus aureus [14]): 0.22 µM; MBIC (Enterococcus faecalis [17]): 0.22 µM; MBIC (Staphylococcus aureus [18]): >4 µM; MBIC (Staphylococcus aureus [19]): >4 µM
3 | CS[C@@H](SC[C@@H](C(=O)N(C)[C@H](C(=O)O)C(C)C)N(C)C(=O)[C@H](C)NC(=O)[C@@H](CO)NC(=O)c1cnc2ccccc2n1)[C@@H](C(=O)N(C)[C@H](C(=O)O)C(C)C)N(C)C(=O)[C@H](C)NC(=O)[C@@H](CO)NC(=O)c1cnc2ccccc2n1 [ECHINOSERINE] | > 14 µM | > 14 µM | > 14 µM | > 14 µM | 4.87 | > 14 µM | > 14 µM | > 14 µM | > 14 µM |  |  |  |  |  |  |  |  |  |  |  | 
4 | CS[C@@H]1[C@H]2C(=O)N(C)[C@@H](C(C)C)C(=O)OC[C@@H](NC(=O)c3cnc4ccccc4n3)C(=O)N[C@@H](C)C(=O)N(C)[C@@H](C[S+]1[O-])C(=O)N(C)[C@@H](C(C)C)C(=O)OC[C@@H](NC(=O)c1cnc3ccccc3n1)C(=O)N[C@@H](C)C(=O)N2C (stereo partly drawn) | > 14 µM | 0.22 µM (≈ 0.246 µg/mL) | 7.17 µM (≈ 8.01 µg/mL) | 1.79 µM (≈ 2 µg/mL) | 6.40 | 7.17 µM (≈ 8.01 µg/mL) | 1.79 µM (≈ 2 µg/mL) | 3.58 µM (≈ 4 µg/mL) | 0.9 µM (≈ 1.01 µg/mL) | -1.04 | Active | 3.6 µM | -2.24 | -3.39 | -1.35 | -2.15 | -3.24 | Active | -1.09 | 0.69 | MBEC (Enterococcus faecalis [8]): >4 µM; MBEC (Staphylococcus aureus [23]): >4 µM; MBEC (Enterococcus faecalis [17]): >4 µM

From ChEMBL document CHEMBL1153900, “Structure-activity studies of echinomycin antibiotics against drug-resistant and biofilm-forming Staphylococcus aureus and Enterococcus faecalis” (Bioorg Med Chem Lett, 2009)
